Measurements from ChEMBL document CHEMBL5661985, “In silico design of novel probes for the atypical opioid receptor MRGPRX2” (Nat Chem Biol, 2017).
The source made the active and inactive calls. The calls are words filed in the database; no cut-off is given here.

Columns and labels:
[1] = target: T1, Mas-related G-protein coupled receptor member X2 (Homo sapiens) (UniProt Q96LB1); experiment: Agonist activity at MRGPRX2 (unknown origin) expressed in HTLA cells assessed as induction of beta-arrestin 2 recruitment at 10 uM incubated for 18 to 24 hrs by PRESTO-Tango assay; type: functional, cell-based; details: filed as agonist, time 18-24 hrs
T1 sequence (whole entry): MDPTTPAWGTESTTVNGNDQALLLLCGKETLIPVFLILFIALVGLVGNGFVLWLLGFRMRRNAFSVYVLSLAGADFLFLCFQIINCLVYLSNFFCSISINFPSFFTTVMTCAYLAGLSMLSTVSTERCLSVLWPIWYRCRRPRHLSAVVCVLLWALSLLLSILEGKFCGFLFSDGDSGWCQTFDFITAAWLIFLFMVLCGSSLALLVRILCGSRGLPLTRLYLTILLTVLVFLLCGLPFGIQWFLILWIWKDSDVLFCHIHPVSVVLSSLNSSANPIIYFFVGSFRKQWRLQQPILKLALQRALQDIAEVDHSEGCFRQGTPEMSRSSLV
Procedure, shortened: (§1)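 β-arrestin2 recruitment by PRESTO-Tango: HTLA cells transiently transfected (calcium phosphate) with codon-optimized MRGPRX2-Tango (WT or point mutant) or MRGPRB2-Tango, plated next day 20,000 cells/well on poly-L-lysine; drug in HBSS/20 mM HEPES/0.3% BSA pH 7.4 for 18–24 h; Bright-Glo luminescence (RLU); curves n=3 in triplicate, mutants n=4 in triplicate.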

[2] = target: T1, Mas-related G-protein coupled receptor member X2 (Homo sapiens); experiment: Agonist activity at MRGPRX2 receptor in human LAD2 cells transfected with MRGPRX2 siRNA assessed as increase in degranulation incubated for 30 mins by beta-hexosaminidase assay; type: functional, cell-based
Procedure, shortened: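 LAD2 cells (1.2 million/well) transfected with 25 nM MRGPRX2 siRNA pool or non-targeting pool, 72 h; 200,000 cells taken for β-hexosaminidase assay with EC80 concentration of agonist, 30 min 37°C; knockdown checked by qRT-PCR on 1 million cells; fold change % degranulation versus DMSO; two-way ANOVA with Sidak test.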

[3] = target: T1, Mas-related G-protein coupled receptor member X2 (Homo sapiens); experiment: Agonist activity at MRGPRX2 receptor in human LAD2 cells assessed as increase in intracellular calcium release by FLIPR assay; type: functional, cell-based; details: filed as agonist
Procedure, shortened: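 LAD2 human mast cells seeded 50,000/well in Tyrode's buffer with calcium dye, 1 h before drug; 10 s baseline, drug added, fluorescence followed 120 s; expressed as fold calcium release over baseline; n=3 in triplicate.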

[4] = target: T2, Mas-related G-protein coupled receptor member X2 (Homo sapiens, UniProt Q96LB1); experiment: Agonist activity at N-terminal Flag-tagged human MRGPRX2 receptor expressed in tetracycline-induced FLP-IN/T-REX 293 cells assessed as increase in intracellular calcium release by FLIPR assay; type: functional, cell-based
T2 sequence (Q96LB1 whole entry): T1 sequence (whole entry)

[5] = target: T1, Mas-related G-protein coupled receptor member X2 (Homo sapiens); experiment: Agonist activity at N-terminal Flag-tagged human MRGPRX2 receptor expressed in HEK-T cells assessed as increase in intracellular calcium release by FLIPR assay; type: functional, cell-based; details: HEK-T cell
Procedure, shortened: (§2)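 FLIPR calcium: FLP-IN/T-REX HEK-293-T stable line with N-terminal FLAG codon-optimized receptor, induced 24 h with 1 μg/mL tetracycline in 1% dialyzed FBS (uninduced cells as control); FLIPR calcium dye plus 2.5 mM probenecid 1 h 37°C; 10 s baseline, then drug in HBSS/20 mM HEPES/probenecid pH 7.4, 16-point curve 10 μM to 0.003 nM; fluorescence 120 s; fold over basal, n=3 triplicate.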

[6] = target: T1, Mas-related G-protein coupled receptor member X2 (Homo sapiens); experiment: Agonist activity at N-terminal Flag-tagged human MRGPRX2 receptor expressed in tetracycline-induced HEK-T cells assessed as increase in intracellular calcium release by FLIPR assay; type: functional, cell-based; details: HEK-T cell, filed as agonist; procedure, shortened: as §2
HTLA [7] = experiment: Agonist activity at MRGPRX2 D184E mutant (unknown origin) expressed in HTLA cells assessed as induction of beta-arrestin 2 recruitment incubated for 18 to 24 hrs by PRESTO-Tango assay; type: cell-based; details: Homo sapiens, time 18-24 hrs; procedure, shortened: as §1
[8] = target: T2, Mas-related G-protein coupled receptor member X2; experiment: Agonist activity at MRGPRX2 (unknown origin) expressed in HTLA cells assessed as induction of beta-arrestin 2 recruitment incubated for 18 to 24 hrs by PRESTO-Tango assay; type: functional, cell-based
HTLA [9] = experiment: Agonist activity at MRGPRX2 E164D mutant (unknown origin) expressed in HTLA cells assessed as induction of beta-arrestin 2 recruitment incubated for 18 to 24 hrs by PRESTO-Tango assay; type: cell-based; details: Homo sapiens, filed as agonist, time 18-24 hrs; procedure, shortened: as §1
[10] = target: T1, Mas-related G-protein coupled receptor member X2 (Homo sapiens); experiment: Agonist activity at N-terminal Flag-tagged human MRGPRX2 receptor expressed in FLP-IN/T-REX 293 cells assessed as increase in intracellular calcium release by FLIPR assay; type: functional, cell-based; details: filed as agonist; procedure, shortened: as §2

With `CN(C)C1CCN(c2cc(-c3ccccc3)nc3ccnn23)C1` (racemic) the Activity [1] was “Active”, the Activity [2] was “inactive” and the Activity [3] was “Active”.

`COC1=CC2CN(C)CCC2C=C1` (stereo not given) was tested, and the EC50 ([4]; read-out: pEC50 (converted)) was 1.62 µM.

For `CN1CC[C@@]23CCCC[C@@H]2[C@@H]1Cc1ccc(O)cc13` [DEXTRORPHAN], the Activity [5] was “inactive”, the EC50 ([4]; read-out: EC50) was 6 µM and the EC50 ([4]; read-out: pEC50 (converted)) was 3.89 µM. The Activity [6] was “Active”, the Activity (HTLA [7]) was “inactive” and the EC50 ([8]; read-out: EC50) was 4.3 µM. The EC50 ([8]; read-out: pEC50 (converted)) was 4.17 µM and the Activity (HTLA [9]) was “Active”.

For `CC[C@H](C)[C@H](N)C(=O)N[C@@H](CC(N)=O)C(=O)N[C@@H](CC(C)C)C(=O)N[C@@H](CCCCN)C(=O)N[C@@H](C)C(=O)N[C@@H](CC(C)C)C(=O)N[C@@H](C)C(=O)N[C@@H](C)C(=O)N[C@@H](CC(C)C)C(=O)N[C@@H](C)C(=O)N[C@@H](CCCCN)C(=O)N[C@@H](CCCCN)C(=O)N[C@H](C(=O)N[C@@H](CC(C)C)C(N)=O)[C@@H](C)CC`, the EC50 ([4]; read-out: pEC50 (converted)) was 11.7 µM, the Activity [10] was “Active” and the EC50 ([8]; read-out: pEC50 (converted)) was greater than 31.6 µM.
